Measurements pooled from the literature.
Target: Myosin light chain kinase 2, skeletal/cardiac muscle (MYLK2, Homo sapiens, UniProt Q9H1R3)

For COc1cc2ncnc(Nc3ccc(Oc4ccccc4)cc3C)c2cc1OC, the inhibition was -4% (enzyme activity, inhibitor; 1 µM).
With Clc1ccc(Nc2nnc(Cc3ccncc3)c3ccccc23)cc1 the remaining signal was 103% (cell-free assay; 0.5 µM).
For CC(C)(C)c1nc2c(s1)c1nc(N)ncc1c1ccc(NS(=O)(=O)c3c(F)cccc3F)c(F)c12, the remaining activity was 113% (enzyme activity, inhibitor, radiometric; 1 µM).
With CNC(=O)c1cc(Oc2ccc(NC(=O)Nc3ccc(Cl)c(C(F)(F)F)c3)cc2)ccn1 the inhibition was 16% (enzyme activity, inhibitor; 10 µM).
For O=C(Nc1cnn(-c2csc(C(=O)NC3COC3)c2)c1)Nc1ccccc1Cl, the remaining activity was 89.9% (enzyme activity, inhibitor; 5 µM).
NS(=O)(=O)c1cc(NC(=O)C2(c3ccccc3Cl)CC2)ccc1Oc1cccc(Cl)c1 gave a remaining binding of 73% (cell-free assay, competition with immobilised ligand; 1 µM).
With C=CC(=O)Nc1cc(Nc2nccc(Nc3cc(Cl)c(F)cc3C(C)(C)O)n2)c(OC)cc1N1CC[C@@H](N(C)C)C1 the inhibition was -9% (enzyme activity, inhibitor; 1 µM).
Cc1cnc(NC2CCOCC2)nc1-n1cnc(C(=O)NC(CN)c2cc(F)cc(Cl)c2)c1 (stereo not shown) has a remaining activity of 95% (enzyme activity, inhibitor, radiometric; 1 µM).
For COc1cc2c(N3CCN(C(=O)Nc4ccc(OC(C)C)cc4)CC3)ncnc2cc1OCCCN1CCCCC1, the remaining signal was 101% (cell-free assay; 0.5 µM).
For CC/C(=N\NC(=O)NCc1cccc(O)c1)c1ccc(O)c(C)c1O, the inhibition was 6% (enzyme activity, inhibitor; 0.1 µM).
CCN(CC)CCNC(=O)c1c(C)[nH]c(/C=C2\C(=O)Nc3ccc(F)cc32)c1C has an inhibition of 37% (enzyme activity, inhibitor; 0.3 µM).
CN([C@@H]1CCc2c(CC(=O)O)c3cc(S(C)(=O)=O)ccc3n2C1)S(=O)(=O)c1ccc(F)cc1 gave a remaining binding of 100% (cell-free assay, competition with immobilised ligand; 1 µM).
CCCOc1ccc(OC)c(F)c1C(=O)c1ccc(C(=O)N[C@@H]2CNC[C@H]2NC(=O)c2ccc3[nH]ncc3c2)cc1 gave a remaining activity of 76% (enzyme activity, inhibitor; 10 µM).
Cn1nc(C(F)(F)F)cc1-c1cnc(N2CCc3cc(S(=O)(=O)Nc4c(F)cc(Cl)cc4F)cc(N4CCCC4=O)c32)nc1 gave a remaining binding of 100% (cell-free assay, competition with immobilised ligand; 1 µM).
Cc1ccc(C(=O)Nc2ccc(CN3CCN(C)CC3)c(C(F)(F)F)c2)cc1C#Cc1cnc2cccnn12 has a remaining activity of 100% (enzyme activity, inhibitor; 23.5 nM).
CCS(=O)(=O)c1cc2cc(C[C@](O)(CC(C)(C)c3ccc(F)cc3C(N)=O)C(F)(F)F)[nH]c2cn1 gave a remaining binding of 98% (cell-free assay, competition with immobilised ligand; 1 µM).
The remaining signal of N#CCCc1ccc2c(c1)-c1[nH]c3ccc([N+](=O)[O-])cc3c1CC(=O)N2 is reported as 93.9% (cell-free assay; 0.5 µM).
With COc1cccc(CNC(=O)c2nc3scc(COCc4ccc(C(=O)O)cc4)c3c(=O)[nH]2)c1 the remaining binding was 100% (cell-free assay, competition with immobilised ligand; 1 µM).
O=C1Nc2ccc(Cl)cc2C1=Cc1cc(Cl)c(O)c(Cl)c1 gave a remaining signal of 71.5% (cell-free assay; 0.5 µM).
